In brackets after ≈: the same amount, converted by molar mass.

Drawing on ChEMBL document CHEMBL1165897, “Design, synthesis, characterization, and antibacterial activity of {5-chloro-2-[(3-substitutedphenyl-1,2,4-oxadiazol-5-yl)-methoxy]-phenyl}-(phenyl)-methanones” (2010), this text covers zone of inhibition and MIC for 10 molecules.

Assay [1] deals with Bacillus subtilis. Nature of the assay: Antibacterial activity against Bacillus subtilis NCIM 2063; ATCC 6633 at […] after 24 hrs by agar cup plate method. In kind it is functional, NCIM 2063; ATCC6633. The settings on record: ATCC6633, 24 h, read-out: IZ. The method in brief: (§1)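 Agar cup plate diffusion: test compounds at 100 µg/mL in 20% water in DMSO placed in bores cut in agar plates seeded with each organism, alongside standard drugs; incubated 37 °C for 24 h, then zone of inhibition around the bore measured. Values are the average of three experiments.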

Assay [2] has as its system Staphylococcus aureus. Nature of the assay: Antibacterial activity against Staphylococcus aureus NCIM 2079; ATCC 6538P at […] after 24 hrs by agar cup plate method. The arrangement: dose or concentration left out as unconfirmed. The format is functional, NCIM 2079; ATCC6538P. The conditions noted are these: ATCC6538P, read-out: IZ.
Assay [3] deals with Escherichia coli. Nature of the assay: Antibacterial activity against Escherichia coli NCIM 2065; ATCC 8739 at […] after 24 hrs by agar cup plate method. The format is functional. The conditions noted are these: ATCC 8739, 24 h, read-out: IZ. The gist of the method: as §1
Assay [4] deals with Bacillus subtilis. The assay can be described thus: Antibacterial activity against Bacillus subtilis NCIM 2063; ATCC 6633 after 24 hrs by microtitration method. In kind it is functional, NCIM 2063; ATCC6633. The settings on record: ATCC6633, 24 h. The method in brief: (§2)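 Microtitration assay using the same isolates as the cup plate test; MIC taken as the lowest concentration of test sample or antibiotic giving no visible growth.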

Assay [5] has as its system Staphylococcus aureus. Nature of the assay: Antibacterial activity against Staphylococcus aureus NCIM 2079; ATCC 6538P after 24 hrs by microtitration method. In kind it is functional. The settings on record: ATCC6538P. The method in brief: as §2
Assay [6] concerns Escherichia coli. Nature of the assay: Antibacterial activity against Escherichia coli NCIM 2065; ATCC 8739 after 24 hrs by microtitration method. The settings on record: ATCC 8739, 24 h. In kind it is functional. The method in brief:
as §2

For a further assay, the system named is Klebsiella pneumoniae. Nature of the assay: Antibacterial activity against Klebsiella pneumoniae NCIM 2957; ATCC 11298 after 24 hrs by microtitration method. The format is functional. The settings on record: ATCC 11298, 24 h. The gist of the method:
as §2

Broadly, the MIC is the least concentration at which growth counts as inhibited. On to `COc1cc(-c2noc(COc3ccc(Cl)cc3C(=O)c3ccccc3)n2)ccc1F`, for which the zone of inhibition at 100000 µg/mL was found to be 19 mm with Bacillus subtilis [1] and 17 mm in the assay with Escherichia coli [3]. Moreover, the zone of inhibition with Staphylococcus aureus [2] was 18 mm. For the same molecule, the minimum inhibitory concentration (MIC) amounted to 29.8 µg/mL (≈ 67.9 µM) with Bacillus subtilis [4], 30 µg/mL (≈ 68.4 µM) against Staphylococcus aureus [5], 30.6 µg/mL (≈ 69.7 µM) in the assay on Escherichia coli [6] and 30.8 µg/mL (≈ 70.2 µM) against Klebsiella pneumoniae.

For `CCOc1ccc(-c2noc(COc3ccc(Cl)cc3C(=O)c3ccccc3)n2)cc1`, the figures for the zone of inhibition at 100000 µg/mL in the assay on Bacillus subtilis [1] and with Escherichia coli [3] were 13 mm and 11 mm, respectively. The zone of inhibition in the assay on Staphylococcus aureus [2] turned out to be 19 mm. Further, the MIC against Bacillus subtilis [4] was determined as 42.2 µg/mL (≈ 97 µM); in the assay on Staphylococcus aureus [5] it was 29.8 µg/mL (≈ 68.5 µM); in the assay on Escherichia coli [6], 59.4 µg/mL (≈ 137 µM); with Klebsiella pneumoniae it was 40 µg/mL (≈ 92 µM).

Take `Cc1cc(-c2noc(COc3ccc(Cl)cc3C(=O)c3ccccc3)n2)ccc1F`: the zone of inhibition at 100000 µg/mL was 17 mm in the assay with Bacillus subtilis [1] and 20 mm in the assay on Escherichia coli [3]. The zone of inhibition with Staphylococcus aureus [2] was 15 mm. Also, the MIC stood at 30.6 µg/mL (≈ 72.4 µM) against Bacillus subtilis [4], 40 µg/mL (≈ 94.6 µM) against Staphylococcus aureus [5], 29.6 µg/mL (≈ 70 µM) with Escherichia coli [6] and 30 µg/mL (≈ 70.9 µM) against Klebsiella pneumoniae.

Take `Cc1cc(F)c(-c2noc(COc3ccc(Cl)cc3C(=O)c3ccccc3)n2)cc1F`: the zone of inhibition at 100000 µg/mL is 27 mm with Bacillus subtilis [1] and 19 mm with Escherichia coli [3]. For the same molecule, the zone of inhibition in the assay on Staphylococcus aureus [2] worked out at 25 mm. In addition, the MIC against Bacillus subtilis [4] is 21.5 µg/mL (≈ 48.8 µM); against Staphylococcus aureus [5], 22.4 µg/mL (≈ 50.8 µM); against Escherichia coli [6], 29.8 µg/mL (≈ 67.6 µM); in the assay on Klebsiella pneumoniae, 30.6 µg/mL (≈ 69.4 µM).

For the molecule `O=C(c1ccccc1)c1cc(Cl)ccc1OCc1nc(-c2ccccc2)no1`, the values for the zone of inhibition at 100000 µg/mL in the assay with Bacillus subtilis [1] and in the assay with Escherichia coli [3] were 14 mm and 10 mm, respectively. The zone of inhibition in the assay with Staphylococcus aureus [2] was determined as 9 mm. The minimal inhibitory concentration (MIC) against Bacillus subtilis [4] was found to be 41 µg/mL (≈ 105 µM); in the assay on Staphylococcus aureus [5], 68 µg/mL (≈ 174 µM); against Escherichia coli [6] it was 64.2 µg/mL (≈ 164 µM); with Klebsiella pneumoniae, 62 µg/mL (≈ 159 µM).

In the case of `O=C(c1ccccc1)c1cc(Cl)ccc1OCc1nc(-c2ccc(F)cc2)no1`, the values for the zone of inhibition at 100000 µg/mL in the assay with Bacillus subtilis [1] and in the assay on Escherichia coli [3] were 15 mm and 16 mm, respectively. For the same molecule, the zone of inhibition with Staphylococcus aureus [2] was determined as 14 mm. Besides, the MIC was determined as 39.6 µg/mL (≈ 96.9 µM) against Bacillus subtilis [4], 40.6 µg/mL (≈ 99.3 µM) in the assay with Staphylococcus aureus [5], 30.8 µg/mL (≈ 75.3 µM) with Escherichia coli [6] and 42 µg/mL (≈ 103 µM) with Klebsiella pneumoniae.

Take `O=C(c1ccccc1)c1cc(Cl)ccc1OCc1nc(-c2ccc(F)c(Cl)c2)no1`: the figures for the zone of inhibition at 100000 µg/mL in the assay with Bacillus subtilis [1] and with Escherichia coli [3] were 19 mm and 16 mm, respectively. In addition, the zone of inhibition in the assay on Staphylococcus aureus [2] came out at 17 mm. The MIC amounted to 29.8 µg/mL (≈ 67.2 µM) with Bacillus subtilis [4], 30.6 µg/mL (≈ 69 µM) with Staphylococcus aureus [5], 30.8 µg/mL (≈ 69.5 µM) with Escherichia coli [6] and 39.6 µg/mL (≈ 89.3 µM) against Klebsiella pneumoniae.

As for `CC(C)c1ccc(-c2noc(COc3ccc(Cl)cc3C(=O)c3ccccc3)n2)cc1`, the zone of inhibition at 100000 µg/mL was determined as 14 mm in the assay on Bacillus subtilis [1] and 11 mm in the assay with Escherichia coli [3]. The zone of inhibition with Staphylococcus aureus [2] turned out to be 15 mm. For the same molecule, the MIC came out at 40.6 µg/mL (≈ 93.8 µM) in the assay with Bacillus subtilis [4], 39.6 µg/mL (≈ 91.5 µM) against Staphylococcus aureus [5], 60.8 µg/mL (≈ 140 µM) against Escherichia coli [6] and 62 µg/mL (≈ 143 µM) against Klebsiella pneumoniae.

For the molecule `O=C(c1ccccc1)c1cc(Cl)ccc1OCc1nc(-c2ccc(I)cc2)no1`, the zone of inhibition at 100000 µg/mL in the assay with Bacillus subtilis [1] stood at 16 mm; in the assay with Escherichia coli [3], 10 mm. Further, in the assay with Staphylococcus aureus [2], the zone of inhibition is 13 mm. The MIC was 30.8 µg/mL (≈ 59.6 µM) in the assay on Bacillus subtilis [4], 41.6 µg/mL (≈ 80.5 µM) in the assay on Staphylococcus aureus [5], 62.2 µg/mL (≈ 120 µM) with Escherichia coli [6] and 46 µg/mL (≈ 89 µM) against Klebsiella pneumoniae.

As to `CC1(C)S[C@@H]2[C@H](NC(=O)[C@H](N)c3ccccc3)C(=O)N2[C@H]1C(=O)O` [AMPICILLIN], the zone of inhibition at 100000 µg/mL came to 32 mm in the assay with Bacillus subtilis [1] and 30 mm in the assay on Escherichia coli [3]. Besides, the zone of inhibition with Staphylococcus aureus [2] amounted to 31 mm. Besides, the MIC with Bacillus subtilis [4] was found to be 3.28 µg/mL (≈ 9.39 µM); against Staphylococcus aureus [5] it was 3.36 µg/mL (≈ 9.62 µM); against Escherichia coli [6], 3.88 µg/mL (≈ 11.1 µM); against Klebsiella pneumoniae it was 4 µg/mL (≈ 11.4 µM).
